Activity calls are given as the source filed them.
Legend:
Homo sapiens [1] = species on record: Homo sapiens; test: Compound was evaluated for aggregation properties on human platelets at 6.2 uM; Irreversible; assay type: functional
In short: (§1)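 Citrated human platelet-rich plasma mixed with Krebs solution and 0.9% NaCl, preincubated 2 min at 37 °C. Aggregation recorded in a Born-type aggregometer. The value is the concentration giving a primary aggregation response of 20 chart-recorder units; irreversible aggregation corresponds to 80–90 units. Each value is the mean of single determinations on PRP from at least three donors.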

Homo sapiens [2] = species on record: Homo sapiens; test: Compound was evaluated for aggregation properties on human platelets at 0.72 uM; Irreversible; assay type: functional; in short: as §1
Homo sapiens [3] = species on record: Homo sapiens; test: Compound was evaluated for aggregation properties on human platelets at 0.23 uM; Irreversible.; assay type: functional; in short: as §1
Homo sapiens [4] = species on record: Homo sapiens; test: Compound was evaluated for aggregation properties on human platelets at 10/25 uM (Dose ratio defined as the ratio of the concentrations of the agonist producing recorder unit responses in the presence and in the absence of the inhibitor); Inhi bition; assay type: functional, organism-based
Homo sapiens [5] = species on record: Homo sapiens; test: Compound was evaluated for aggregation properties on human platelets at 2.5/4.8 uM (Dose ratio defined as the ratio of the concentrations of the agonist producing recorder unit responses in the presence and in the absence of the inhibitor); In hibition; assay type: functional, organism-based
Homo sapiens [6] = species on record: Homo sapiens; test: Compound was evaluated for aggregation properties on human platelets at 10 uM (highest concentration tested); No effect; assay type: functional, organism-based
Homo sapiens [7] = species on record: Homo sapiens; test: Compound was evaluated for aggregation properties on human platelets at 80 uM (highest concentration tested); Shape change only; assay type: functional, organism-based
Homo sapiens [8] = species on record: Homo sapiens; test: Compound was evaluated for aggregation properties on human platelets at 10/1.4 uM (Dose ratio defined as the ratio of the concentrations of the agonist producing recorder unit responses in the presence and in the absence of the inhibitor); Inhibition; assay type: functional
Homo sapiens [9] = species on record: Homo sapiens; test: Compound was evaluated for aggregation properties on human platelets at 1.3 uM; Irreversible; assay type: functional; in short: as §1
Homo sapiens [10] = species on record: Homo sapiens; test: Compound was evaluated for aggregation properties on human platelets at 0.31 uM; Irreversible; assay type: functional; in short: as §1
Homo sapiens [11] = species on record: Homo sapiens; test: Compound was evaluated for aggregation properties on human platelets at 0.14 uM; Irreversible; assay type: functional; in short: as §1
Homo sapiens [12] = species on record: Homo sapiens; test: Compound was evaluated for aggregation properties on human platelets at 10/2.9 uM (Dose ratio defined as the ratio of the concentrations of the agonist producing recorder unit responses in the presence and in the absence of the inhibitor); Inhibition; assay type: functional
Homo sapiens [13] = species on record: Homo sapiens; test: Compound was evaluated for aggregation properties on human platelets at 5 uM; Reversible; assay type: functional; in short: as §1
Homo sapiens [14] = species on record: Homo sapiens; test: Compound was evaluated for aggregation properties on human platelets at 10/1.3 uM (Dose ratio defined as the ratio of the concentrations of the agonist producing recorder unit responses in the presence and in the absence of the inhibitor); Inhibition; assay type: functional
Homo sapiens [15] = species on record: Homo sapiens; test: Compound was evaluated for aggregation properties on human platelets at 1.7 uM; Irreversible; assay type: functional; in short: as §1
Homo sapiens [16] = species on record: Homo sapiens; test: Compound was evaluated for aggregation properties on human platelets at 0.19 uM; Irreversible; assay type: functional; in short: as §1
Homo sapiens [17] = species on record: Homo sapiens; test: Compound was evaluated for aggregation properties on human platelets at 20 uM (highest concentration tested); Shape change only; assay type: functional, organism-based
Homo sapiens [18] = species on record: Homo sapiens; test: Compound was evaluated for aggregation properties on human platelets at 15 uM; Reversible; assay type: functional; in short: as §1
Homo sapiens [19] = species on record: Homo sapiens; test: Compound was evaluated for aggregation properties on human platelets at 0.26 uM; Irreversible; assay type: functional; in short: as §1
Homo sapiens [20] = species on record: Homo sapiens; test: Compound was evaluated for aggregation properties on human platelets at 3.5 uM; Irreversible; assay type: functional; in short: as §1
Homo sapiens [21] = species on record: Homo sapiens; test: Compound was evaluated for aggregation properties on human platelets at 10/1.5 uM (Dose ratio defined as the ratio of the concentrations of the agonist producing recorder unit responses in the presence and in the absence of the inhibitor); Inhi bition
Homo sapiens [22] = species on record: Homo sapiens; test: Compound was evaluated for aggregation properties on human platelets at 80 uM (highest concentration tested); No effect; assay type: functional, organism-based
Homo sapiens [23] = species on record: Homo sapiens; test: Compound was evaluated for aggregation properties on human platelets at 20 uM (highest concentration tested); No effect; assay type: functional, organism-based

Structure (SMILES): CCCCC[C@](C)(O)/C=C/[C@H]1C2CCC(C2)[C@@H]1C/C=C\CCCC(=O)O (some centres undefined)
- Aggregation response (Homo sapiens [1]): Irreversible

Structure (SMILES): O=C(O)CCC/C=C\C[C@H]1C2CCC(C2)[C@@H]1/C=C/[C@@H](O)COc1ccc(Cl)cc1 (some centres undefined)
- Aggregation response (Homo sapiens [2]): Irreversible

Structure (SMILES): CCCCC[C@H](O)/C=C/[C@H]1C2CC(CO2)[C@@H]1C/C=C\CCCC(=O)O (some centres undefined)
- Aggregation response (Homo sapiens [3]): Irreversible

Structure (SMILES): CCCCC[C@H](O)/C=C/[C@H]1C2CC([C@@H]1C/C=C\CCCC(=O)O)C2(C)C (some centres undefined)
- Aggregation response (Homo sapiens [4]): Inhibition
- Aggregation response (Homo sapiens [5]): Inhibition

Structure (SMILES): O=C(O)CCC/C=C\C[C@H]1C2C=CC(C2)[C@@H]1/C=C/C(=O)COc1ccc(F)cc1 (some centres undefined)
- Aggregation response (Homo sapiens [6]): inactive

Structure (SMILES): O=C(O)CCC/C=C\C[C@H]1C2C=CC(C2)[C@@H]1/C=C/[C@@H](O)CCc1ccc(Cl)cc1 (some centres undefined)
- Aggregation response (Homo sapiens [7]): Shape change only

Structure (SMILES): CCCCC[C@@H](O)/C=C/[C@H]1C2CC([C@@H]1C/C=C\CCCC(=O)O)C2(C)C (some centres undefined)
- Aggregation response (Homo sapiens [8]): Inhibition

Structure (SMILES): CCCCC[C@H](O)/C=C/[C@H]1C2CCC(CC2)[C@@H]1C/C=C\CCCC(=O)O
- Aggregation response (Homo sapiens [9]): Irreversible

Structure (SMILES): CC1(C)C2CC1[C@H](C/C=C\CCCC(=O)O)[C@H]2/C=C/[C@@H](O)COc1ccc(F)cc1 (some centres undefined)
- Aggregation response (Homo sapiens [10]): Irreversible

Structure (SMILES): O=C(O)CCC/C=C\C[C@H]1C2CCC(C2)[C@@H]1/C=C/[C@@H](O)COc1ccc(F)cc1 (some centres undefined)
- Aggregation response (Homo sapiens [11]): Irreversible

Structure (SMILES): CCCCC[C@@H](O)/C=C/[C@H]1C2CCC(CC2)[C@@H]1C/C=C\CCCC(=O)O
- Aggregation response (Homo sapiens [12]): Inhibition

Structure (SMILES): CC1(C)C2CC1[C@H](C/C=C\CCCC(=O)O)[C@H]2/C=C/[C@H](O)COc1ccc(F)cc1 (some centres undefined)
- Aggregation response (Homo sapiens [13]): Reversible

Structure (SMILES): CCCCC[C@@](C)(O)/C=C/[C@H]1C2CCC(C2)[C@@H]1C/C=C\CCCC(=O)O (some centres undefined)
- Aggregation response (Homo sapiens [14]): Inhibition

Structure (SMILES): O=C(O)CCC/C=C\C[C@H]1C2C=CC(C2)[C@@H]1/C=C/[C@H](O)COc1ccc(F)cc1 (some centres undefined)
- Aggregation response (Homo sapiens [15]): Irreversible

Structure (SMILES): O=C(O)CCC/C=C\C[C@H]1C2CCC(C2)[C@@H]1/C=C/[C@H](O)COc1ccc(F)cc1 (some centres undefined)
- Aggregation response (Homo sapiens [9]): Irreversible

Structure (SMILES): O=C(O)CCC/C=C\C[C@H]1C2C=CC(C2)[C@@H]1/C=C/[C@@H](O)COc1ccc(F)cc1 (some centres undefined)
- Aggregation response (Homo sapiens [16]): Irreversible

Structure (SMILES): CCCCC[C@@H](O)/C=C/[C@H]1C2COC(C2)[C@@H]1C/C=C\CCCC(=O)O (some centres undefined)
- Aggregation response (Homo sapiens [17]): Shape change only

Structure (SMILES): CCCCC[C@H](O)/C=C/[C@H]1C2CCC(C2)[C@@H]1C/C=C\CCCC(=O)O (some centres undefined)
- Aggregation response (Homo sapiens [18]): Reversible

Structure (SMILES): CCCCC[C@H](O)/C=C/[C@H]1C2COC(C2)[C@@H]1C/C=C\CCCC(=O)O (some centres undefined)
- Aggregation response (Homo sapiens [19]): Irreversible

Structure (SMILES): O=C(O)CCC/C=C\C[C@H]1C2CCC(C2)[C@@H]1/C=C/[C@H](O)COc1ccc(Cl)cc1 (some centres undefined)
- Aggregation response (Homo sapiens [20]): Irreversible

Structure (SMILES): CCCCC[C@@H](O)/C=C/[C@H]1C2CCC(C2)[C@@H]1C/C=C\CCCC(=O)O (some centres undefined)
- Aggregation response (Homo sapiens [21]): Inhibition

Structure (SMILES): O=C(O)CCC/C=C\C[C@H]1C2C=CC(C2)[C@@H]1/C=C/[C@H](O)CCc1ccc(Cl)cc1 (some centres undefined)
- Aggregation response (Homo sapiens [22]): inactive

Structure (SMILES): CCCCCC(=O)/C=C/[C@H]1C2COC(C2)[C@@H]1C/C=C\CCCC(=O)O (some centres undefined)
- Aggregation response (Homo sapiens [23]): inactive

Source: ChEMBL document CHEMBL1122050, “Synthesis of prostanoids with bicyclo[2.2.1]heptane, bicyclo[3.1.1]heptane, and bicyclo[2.2.2]octane ring systems. Activities of 15-hydroxy epimers on human platelets” (J Med Chem, 1982)
